NTR1 ag = activates human neurotensin receptor 1; P30989; NTR1-U2OS beta-arrestin-GFP spot imaging, agonist mode; activation, % at 20 µM; 330,000 compounds, 0.17% hits; AID 493036;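 active = activation at or above 40% of the spot to cytoplasm intensity ratio, with at least 20 cells analyzed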
CCR6 antagonist = blocks CCL20-driven beta-arrestin recruitment at human CCR6. 340,000 compounds, 0.49% hits. inhibition, % at 20 µM. AID 493098. P51684. CHO-K1 CCR6 PathHunter beta-arrestin, luminescence, CCL20-stimulated;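 active = compounds whose inhibition of the agonist-driven luminescence signal at 20 µM reaches about 50%, limit read from the data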;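 note: cells stimulated with CCL20 at 14 nM final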
CXCR6 inh = blocks human CXCR6 beta-arrestin recruitment | O00574 | CHO-K1 PathHunter CXCR6 beta-arrestin, luminescence | inhibition, % at 20 µM | 360,000 compounds, 0.36% hits | AID 602244; in the data active = inhibition above about 34%, passing the limit was not always enough;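 note: antagonist mode with CXCL16 agonist at 10 nM final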
Target sequence (O00574 whole entry, looked up): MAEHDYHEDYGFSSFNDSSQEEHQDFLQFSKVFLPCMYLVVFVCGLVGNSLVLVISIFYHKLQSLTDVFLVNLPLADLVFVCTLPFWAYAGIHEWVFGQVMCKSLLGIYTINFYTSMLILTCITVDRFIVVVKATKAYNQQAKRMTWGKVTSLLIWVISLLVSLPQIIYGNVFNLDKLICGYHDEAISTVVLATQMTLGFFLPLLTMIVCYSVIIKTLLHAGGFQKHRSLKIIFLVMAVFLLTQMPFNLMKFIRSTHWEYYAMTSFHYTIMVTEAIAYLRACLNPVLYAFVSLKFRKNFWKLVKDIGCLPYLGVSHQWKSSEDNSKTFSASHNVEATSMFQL
APJ agonist = APJ receptor agonism. P35414. CHO-K1 APJ PathHunter beta-arrestin, luminescence; 0% DMSO wells, 100% apelin. activation, % at 20 µM. 330,000 compounds, 0.11% hits;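 active = activation more than six SD over the plate average, tested at 20 µM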
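Material: CHO-K1 APJ beta-arrestin complementation cell line; Input: cell density 1000 per well; Incubation: compound stimulation 90 min at 25 °C, detection 60 min; Signal: luminescence from split beta-galactosidase complementation, Galacton Star/Emerald II substrate; Controls: DMSO-only wells as negative, 10 nM Apelin-13 as positive control.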
APJ antagonist = APJ receptor antagonism; 330,000 compounds, 0.32% hits; P35414; inhibition, % at 20 µM; CHO-K1 APJ beta-arrestin complementation, luminescence; AID 2521;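 active = inhibition above about 40% at 20 µM, limit read from the data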;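 note: cells challenged with 10 nM apelin-13 agonist together with compound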
HTR2A ag = mouse HTR2A agonism via beta-arrestin recruitment; CHO-K1 mHTR2A beta-arrestin complementation, luminescence; percent of 30 µM serotonin response; activation, % at 7.6 µM; 360,000 compounds, 0.66% hits; AID 624169;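 active = activation above a run cutoff, the mean activation of all tested compounds plus 3 SD, cut at about 14% in these data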
OPRM1 ag = counter-screen for mouse HTR2A agonists: human mu opioid receptor agonists; shares compounds with HTR2A ag; U2OS OPRM1 beta-arrestin PathHunter, luminescence; DMSO 0%, DAMGO 9.3 µM 100%; activation, % at 9.3 µM; 2,300 compounds, 5.3% hits; AID 624380;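 active = mean activation above the mean of DMSO-only wells plus 3 SD, cut at about 0.5% in these data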
m5-HT2A ag conf = confirmation of mouse HTR2A serotonin receptor agonists; shares compounds with HTR2A ag; 2,300 compounds, 19% hits; CHO-K1 PathHunter beta-arrestin recruitment, luminescence; DMSO 0%, 30 µM serotonin 100%; activation, % at 7.6 µM; AID 624381;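 active = mean activation across triplicates above the hit threshold derived in the original primary screen, cut at about 15% in these data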
Large screens that a line does not name were inactive (follow-up assays come after a bar, where shown). Only some compounds are listed: those with a hit (about 1.5% of all), similar ones and a draw of the others.

CN1CCN(c2ncnc3c2ncn3[C@H]2CN(Cc3ccncc3)C[C@@H](CO)O2)CC1	HTR2A ag 15 (no result: NTR1 ag, CCR6 antagonist, APJ agonist, APJ antagonist) | m5-HT2A ag conf inactive
COc1ccccc1CNCC(=O)Nc1ccccc1-n1cccc1	HTR2A ag 16 | OPRM1 ag inactive | m5-HT2A ag conf inactive
CC(C)c1cc(C(=O)N2CCCC(Nc3ccc(F)cc3)C2)nc(N)n1 (centres undefined)	HTR2A ag 16 | OPRM1 ag inactive | m5-HT2A ag conf inactive
CC1(C(=O)NS(=O)(=O)c2ccc(Br)cc2)CCN1C(=O)Cc1cccs1 (centres undefined)	none (no result: NTR1 ag, CCR6 antagonist, APJ agonist, APJ antagonist)
O=C(Nc1ccc(F)cc1)Oc1ccc[nH]c1=O	HTR2A ag 15 | OPRM1 ag inactive | m5-HT2A ag conf inactive
O=C(CCS(=O)(=O)c1ccccc1)N1CCN(c2ccccc2)CC1	none
CCn1c(NCc2c[nH]c3ccccc23)nc2ccccc21	none
O=C(COc1ccc(Cl)cc1)NNC(=O)c1ccc2c(=O)n3c(nc2c1)CCC3	none
O=C1NC(=O)C(Cc2cccc(Oc3ccccc3)c2)S1 (centres undefined)	HTR2A ag 15 | OPRM1 ag inactive | m5-HT2A ag conf inactive
C/C(=N/NC(=O)CNc1ccc(C)cc1)c1ccc(Cl)cc1	none
Cc1cc(-c2onc(C)c2C(=O)Oc2ccc(Cl)cc2)no1	HTR2A ag 18.9 | OPRM1 ag inactive | m5-HT2A ag conf inactive
Cc1ccc(-n2c(N)c(C(N)=O)sc2=S)cc1	HTR2A ag 18.8 | OPRM1 ag inactive | m5-HT2A ag conf inactive
COc1ccc(C(=O)COC(=O)c2cnc(C)cn2)cc1OC	none
Fc1cc(Cl)cc2ccc(-c3ccccc3)nc12	none (no result: NTR1 ag, CCR6 antagonist, APJ agonist, APJ antagonist)
COCCn1cnnc1SCC(=O)Nc1sc2c(c1C#N)CCC2	HTR2A ag 17.3 | OPRM1 ag inactive | m5-HT2A ag conf inactive

Source: PubChem BioAssay (several laboratories)
